Data on 3 compounds can be found in ChEMBL document CHEMBL3259739, “Synthesis and structure-activity relationship of trisubstituted thiazoles as Cdc7 kinase inhibitors” (Eur J Med Chem, 2014).

Test [1] concerns the target Serine/threonine-protein kinase OSR1 (Homo sapiens) (UniProt O95747). Nature of the test: Inhibition of OSR1 (unknown origin) at 1 uM relative to control; values are per cent of control.
In test [2] the target is T1, Calcium/calmodulin-dependent protein kinase type IV (Homo sapiens) (UniProt Q16566).
T1 sequence (whole entry): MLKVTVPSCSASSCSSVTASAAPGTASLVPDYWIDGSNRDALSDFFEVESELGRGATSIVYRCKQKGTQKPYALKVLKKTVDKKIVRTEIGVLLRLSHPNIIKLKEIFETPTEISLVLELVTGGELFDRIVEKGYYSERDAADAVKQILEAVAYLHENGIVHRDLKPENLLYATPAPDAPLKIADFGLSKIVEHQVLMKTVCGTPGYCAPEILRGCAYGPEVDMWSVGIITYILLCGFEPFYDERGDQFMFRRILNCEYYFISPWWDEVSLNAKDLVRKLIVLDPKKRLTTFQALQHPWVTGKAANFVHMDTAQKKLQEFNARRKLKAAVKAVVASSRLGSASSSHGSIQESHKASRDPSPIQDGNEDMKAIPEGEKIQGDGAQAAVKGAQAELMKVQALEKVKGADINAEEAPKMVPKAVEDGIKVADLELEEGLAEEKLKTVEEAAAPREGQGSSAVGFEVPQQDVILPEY
Nature of the test: Inhibition of CAMK4 (unknown origin) at 1 uM relative to control; values are per cent of control.

The target of test [3] is Wee1-like protein kinase (Homo sapiens) (UniProt P30291). Nature of the test: Inhibition of WEE1 (unknown origin) at 1 uM relative to control. Particulars: values are per cent of control. An outline of the steps:
(§1)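 KinomeSCAN competitive binding panel of 100 kinases; compounds tested at 1 µM in duplicate; read-out is percent […] control.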

The target of test [4] is T2, Cyclin-G-associated kinase (Homo sapiens) (UniProt O14976).
T2 sequence (whole entry): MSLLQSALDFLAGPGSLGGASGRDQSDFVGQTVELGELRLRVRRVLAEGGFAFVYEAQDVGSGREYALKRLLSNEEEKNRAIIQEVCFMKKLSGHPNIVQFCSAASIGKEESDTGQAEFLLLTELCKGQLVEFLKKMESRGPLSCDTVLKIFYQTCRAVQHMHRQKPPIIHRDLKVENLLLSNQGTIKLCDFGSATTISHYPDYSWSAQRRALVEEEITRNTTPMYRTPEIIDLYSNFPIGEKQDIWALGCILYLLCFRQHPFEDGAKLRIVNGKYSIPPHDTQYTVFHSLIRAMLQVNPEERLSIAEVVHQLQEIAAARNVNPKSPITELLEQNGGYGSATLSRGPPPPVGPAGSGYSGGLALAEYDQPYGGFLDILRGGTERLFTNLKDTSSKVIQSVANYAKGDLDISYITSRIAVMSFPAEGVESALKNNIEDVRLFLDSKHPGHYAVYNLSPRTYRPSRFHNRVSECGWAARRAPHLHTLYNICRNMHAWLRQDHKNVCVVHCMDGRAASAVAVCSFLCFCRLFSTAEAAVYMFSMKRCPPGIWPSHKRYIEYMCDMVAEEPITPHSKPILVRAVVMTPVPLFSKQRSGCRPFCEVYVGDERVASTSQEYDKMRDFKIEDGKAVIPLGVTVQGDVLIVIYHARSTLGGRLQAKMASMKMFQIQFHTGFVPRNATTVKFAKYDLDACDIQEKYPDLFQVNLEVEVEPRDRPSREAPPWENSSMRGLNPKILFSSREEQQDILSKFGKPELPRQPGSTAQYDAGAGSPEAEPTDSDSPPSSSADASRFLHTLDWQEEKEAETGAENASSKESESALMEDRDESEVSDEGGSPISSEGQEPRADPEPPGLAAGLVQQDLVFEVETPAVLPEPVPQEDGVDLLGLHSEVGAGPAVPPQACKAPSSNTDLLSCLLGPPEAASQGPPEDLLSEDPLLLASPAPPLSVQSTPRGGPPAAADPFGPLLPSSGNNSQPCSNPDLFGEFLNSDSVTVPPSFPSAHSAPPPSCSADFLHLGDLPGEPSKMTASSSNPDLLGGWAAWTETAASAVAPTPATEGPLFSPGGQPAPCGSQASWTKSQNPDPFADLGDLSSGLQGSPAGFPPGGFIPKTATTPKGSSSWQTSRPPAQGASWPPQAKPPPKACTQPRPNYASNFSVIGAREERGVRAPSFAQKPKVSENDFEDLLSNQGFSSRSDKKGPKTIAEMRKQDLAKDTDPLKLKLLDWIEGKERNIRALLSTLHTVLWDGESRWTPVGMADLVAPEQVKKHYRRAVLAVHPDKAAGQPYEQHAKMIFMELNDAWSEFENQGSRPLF
Nature of the test: Inhibition of GAK (unknown origin) at 1 uM relative to control; values are per cent of control.

The target in test [5] is Mitogen-activated protein kinase kinase kinase kinase 4 (Homo sapiens) (UniProt O95819). Nature of the test: Inhibition of MAP4K4 (unknown origin) at 1 uM relative to control; values are per cent of control.
Chain of Mitogen-activated protein kinase kinase kinase kinase 4 (Homo sapiens) (O95819 2-1239 limits assumed): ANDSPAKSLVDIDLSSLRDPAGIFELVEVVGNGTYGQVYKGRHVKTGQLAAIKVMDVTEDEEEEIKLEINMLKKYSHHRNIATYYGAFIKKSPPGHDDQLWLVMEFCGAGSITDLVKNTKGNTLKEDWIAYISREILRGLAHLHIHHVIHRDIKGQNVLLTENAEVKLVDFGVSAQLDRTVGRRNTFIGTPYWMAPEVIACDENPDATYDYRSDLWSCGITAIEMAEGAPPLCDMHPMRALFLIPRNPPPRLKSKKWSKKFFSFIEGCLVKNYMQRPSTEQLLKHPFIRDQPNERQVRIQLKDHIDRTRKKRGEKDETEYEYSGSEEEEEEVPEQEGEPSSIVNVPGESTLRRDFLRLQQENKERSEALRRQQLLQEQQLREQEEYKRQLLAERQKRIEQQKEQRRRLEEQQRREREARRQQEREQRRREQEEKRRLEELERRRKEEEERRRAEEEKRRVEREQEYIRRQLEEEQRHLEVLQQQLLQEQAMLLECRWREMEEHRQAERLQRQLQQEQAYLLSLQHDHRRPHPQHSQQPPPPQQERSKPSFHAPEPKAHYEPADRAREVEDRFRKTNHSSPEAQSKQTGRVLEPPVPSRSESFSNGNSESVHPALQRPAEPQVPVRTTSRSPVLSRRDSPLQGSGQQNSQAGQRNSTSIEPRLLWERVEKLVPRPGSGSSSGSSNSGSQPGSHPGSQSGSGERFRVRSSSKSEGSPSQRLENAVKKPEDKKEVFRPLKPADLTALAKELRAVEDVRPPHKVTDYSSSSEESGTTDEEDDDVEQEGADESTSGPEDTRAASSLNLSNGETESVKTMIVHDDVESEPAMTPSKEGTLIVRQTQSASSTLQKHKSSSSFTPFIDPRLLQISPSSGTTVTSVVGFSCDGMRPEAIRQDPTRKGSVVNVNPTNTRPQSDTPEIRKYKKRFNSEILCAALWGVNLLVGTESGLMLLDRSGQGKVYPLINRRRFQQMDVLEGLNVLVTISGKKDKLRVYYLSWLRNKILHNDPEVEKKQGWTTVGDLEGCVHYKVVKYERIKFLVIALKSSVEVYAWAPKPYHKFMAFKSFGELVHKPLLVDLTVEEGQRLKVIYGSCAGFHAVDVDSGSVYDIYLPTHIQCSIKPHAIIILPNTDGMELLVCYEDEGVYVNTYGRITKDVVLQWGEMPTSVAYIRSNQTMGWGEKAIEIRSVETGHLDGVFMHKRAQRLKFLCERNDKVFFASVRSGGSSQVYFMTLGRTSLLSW
In test [6] the target is T3, cGMP-dependent protein kinase 1 (Homo sapiens) (UniProt Q13976).
T3 sequence (whole entry): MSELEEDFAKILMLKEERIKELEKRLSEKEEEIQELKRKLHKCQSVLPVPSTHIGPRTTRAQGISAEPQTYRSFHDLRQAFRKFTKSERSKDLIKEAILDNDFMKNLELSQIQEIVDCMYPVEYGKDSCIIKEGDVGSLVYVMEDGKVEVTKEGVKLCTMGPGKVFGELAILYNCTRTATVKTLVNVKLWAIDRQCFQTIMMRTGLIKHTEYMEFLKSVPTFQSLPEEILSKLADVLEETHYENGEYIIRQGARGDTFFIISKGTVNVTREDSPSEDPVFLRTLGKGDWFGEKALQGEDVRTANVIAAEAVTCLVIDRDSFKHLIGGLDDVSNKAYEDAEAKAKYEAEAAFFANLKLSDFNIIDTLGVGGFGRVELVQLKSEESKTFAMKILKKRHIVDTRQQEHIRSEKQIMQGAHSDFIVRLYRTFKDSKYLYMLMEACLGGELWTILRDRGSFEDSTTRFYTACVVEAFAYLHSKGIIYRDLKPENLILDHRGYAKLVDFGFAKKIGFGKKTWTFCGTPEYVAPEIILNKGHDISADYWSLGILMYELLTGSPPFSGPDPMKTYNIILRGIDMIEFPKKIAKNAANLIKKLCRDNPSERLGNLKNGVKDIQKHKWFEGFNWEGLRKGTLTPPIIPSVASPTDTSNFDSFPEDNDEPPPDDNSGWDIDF
Nature of the test: Inhibition of PRKG1 (unknown origin) at 1 uM relative to control. Particulars: values are per cent of control.

The target of test [7] is Serine/threonine-protein kinase PAK 2 (Homo sapiens) (UniProt Q13177). Nature of the test: Inhibition of PAK2 (unknown origin) at 1 uM relative to control. Particulars: values are per cent of control. An outline of the steps: as §1
Chain of Serine/threonine-protein kinase PAK 2 (Homo sapiens) (Q13177 whole entry): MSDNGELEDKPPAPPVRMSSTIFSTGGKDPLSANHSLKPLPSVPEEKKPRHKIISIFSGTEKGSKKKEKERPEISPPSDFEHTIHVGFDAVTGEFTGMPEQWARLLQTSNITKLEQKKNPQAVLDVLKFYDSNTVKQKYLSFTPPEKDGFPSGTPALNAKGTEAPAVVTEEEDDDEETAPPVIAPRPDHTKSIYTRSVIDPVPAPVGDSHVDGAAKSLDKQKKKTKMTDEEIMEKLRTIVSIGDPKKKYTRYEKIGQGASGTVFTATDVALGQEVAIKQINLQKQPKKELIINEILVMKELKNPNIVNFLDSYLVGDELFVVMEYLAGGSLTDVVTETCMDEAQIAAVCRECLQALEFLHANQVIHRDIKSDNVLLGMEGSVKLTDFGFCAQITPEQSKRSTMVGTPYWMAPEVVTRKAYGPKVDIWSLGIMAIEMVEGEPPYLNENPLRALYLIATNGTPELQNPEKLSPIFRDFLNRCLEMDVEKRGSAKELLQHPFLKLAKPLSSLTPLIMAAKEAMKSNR

Chain of Wee1-like protein kinase (Homo sapiens) (P30291 whole entry, looked up): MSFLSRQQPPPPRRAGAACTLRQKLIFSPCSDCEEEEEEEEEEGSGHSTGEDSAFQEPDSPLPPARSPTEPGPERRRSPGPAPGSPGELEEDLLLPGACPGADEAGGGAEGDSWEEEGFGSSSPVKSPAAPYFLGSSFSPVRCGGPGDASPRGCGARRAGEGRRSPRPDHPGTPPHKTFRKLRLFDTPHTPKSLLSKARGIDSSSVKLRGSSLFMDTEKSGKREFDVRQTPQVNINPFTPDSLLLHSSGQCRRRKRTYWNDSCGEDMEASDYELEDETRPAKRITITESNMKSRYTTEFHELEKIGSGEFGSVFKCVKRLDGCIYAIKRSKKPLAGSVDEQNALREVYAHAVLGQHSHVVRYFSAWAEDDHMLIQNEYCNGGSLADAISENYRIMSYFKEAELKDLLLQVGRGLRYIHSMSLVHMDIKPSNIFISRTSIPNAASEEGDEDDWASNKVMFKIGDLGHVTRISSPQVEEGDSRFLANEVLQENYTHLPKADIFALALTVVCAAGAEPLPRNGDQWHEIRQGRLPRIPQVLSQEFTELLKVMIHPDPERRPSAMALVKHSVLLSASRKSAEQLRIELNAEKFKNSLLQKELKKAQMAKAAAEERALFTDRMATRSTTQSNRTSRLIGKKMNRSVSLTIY
Chain of Serine/threonine-protein kinase OSR1 (Homo sapiens) (O95747 2-527 limits assumed): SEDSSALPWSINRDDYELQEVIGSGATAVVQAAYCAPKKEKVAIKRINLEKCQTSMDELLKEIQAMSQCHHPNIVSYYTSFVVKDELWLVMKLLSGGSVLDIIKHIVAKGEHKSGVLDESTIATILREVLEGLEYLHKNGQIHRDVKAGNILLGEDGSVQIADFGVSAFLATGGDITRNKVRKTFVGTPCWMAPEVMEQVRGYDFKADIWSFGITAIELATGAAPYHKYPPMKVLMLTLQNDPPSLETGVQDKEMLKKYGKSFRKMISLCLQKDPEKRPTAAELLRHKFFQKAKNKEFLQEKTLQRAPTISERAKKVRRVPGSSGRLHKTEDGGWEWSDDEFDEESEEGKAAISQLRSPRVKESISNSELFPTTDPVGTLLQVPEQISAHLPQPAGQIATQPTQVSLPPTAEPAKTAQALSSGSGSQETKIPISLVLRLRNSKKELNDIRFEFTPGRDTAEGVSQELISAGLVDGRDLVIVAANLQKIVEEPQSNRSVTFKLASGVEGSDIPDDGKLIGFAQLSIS

For `CCOC(=O)c1sc(-c2ccncc2)nc1O`, the residual activity was 100% in test [1], 76% in test [2], 97% in test [4] and 80% in test [5]. In addition, the values for the residual binding, % of control in test [3], in test [6] and in test [7] were 73%, 75% and 99%, respectively.
`NC(=O)c1sc(-c2ccnc(N)n2)nc1-c1ccc(Cl)cc1Cl`: the residual activity in test [1] amounted to 82%; in test [2] it was 100%; in test [4], 90%; in test [5], 72%. The figures for the residual binding, % of control in test [3], in test [6] and in test [7] were 74%, 88% and 100%, respectively.
As to `COc1ccc(-c2nc(-c3ccnc(N)n3)sc2C(N)=O)c(Cl)c1`, the residual activity in test [1] was 92%; in test [2], 100%; in test [4], 88%; in test [5] it was 89%. For the same compound, the residual binding, % of control was found to be 94% in test [3], 51% in test [6] and 89% in test [7].
